According to ChEMBL document CHEMBL1136783, “New cytotoxic and water-soluble bis(2-phenylazopyridine)ruthenium(II) complexes” (J Med Chem, 2003):

Key:
[1] = tested on: A2780; assay: Cytotoxicity against human ovarian carcinoma A2780cisR cell line; format: functional, cell-based
Summary of the method: (§1)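 Cells kept in log-phase DMEM with 10% fetal calf serum, penicillin/streptomycin and Glutamax. Seeded at 2000 cells/well and allowed 48 h adhesion at 37 °C, 5% CO2. Exposed 72 h to compound diluted from a DMSO stock into complete medium, final 0.01 to 0.0001 mg/mL, in quadruplicate. Vehicle control contained 1% DMSO. Proliferation read by MTT (1 h, DMSO solubilization, OD 590 nm).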

[2] = tested on: A2780; assay: Cytotoxicity against human ovarian carcinoma A2780 cell line; format: functional, cell-based; summary of the method: as §1

Substance	IC50 [1] [µM]	IC50 [2] [µM]
alpha-[Ru(azpy)2(cbdca-O,O')]	4.9	7.2
alpha-[Ru(azpy)2(NO3)2]	6.3	8.5
beta-[Ru(azpy)2Cl2] CHCl3	7.3	1.6
CISPLATIN	7.8	2.3
alpha-[Ru(azpy)2(mal)]	6.2	7.9
beta-[Ru(azpy)2(NO3)2] CHCl3	12.1	9.7
alpha-[Ru(azpy)2Cl2]	0.98	0.85
CARBOPLATIN	41.6	8.2
